Results on two molecules are retold here after ChEMBL document CHEMBL5390295, “Isolinderalactone Ameliorates the Pathology of Alzheimer's Disease by Inhibiting the JNK Signaling Pathway” (2023).

Experiment [1] has as its system Mus musculus. Kind of experiment: Anti-alzheimer activity against APP/PS1 dE9 double transgenic mouse model assessed as decrease in escape latency at 5 mg/kg, ip administered once daily for 30 consecutive day measured on day 5 by morris water maze test. Format: functional, organism-based. The conditions noted are these: time 30.0 day. In short, it runs like this: (§1)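 Female APP/PS1 mice, 10 months old, about 30 g, 10 per group. Dosing was intraperitoneal in 1× PBS, once daily for one month (1 or 10 mg/kg test; 5 mg/kg donepezil). WT and untreated APP/PS1 controls got PBS. Morris water maze: training days 1–4, averaged escape latency. Day-5 probe trial ran 60 s with the platform removed, recording platform crossings and time per quadrant. Mean ± SEM.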

Experiment [2] relates to Mus musculus. Nature of the experiment: Anti-alzheimer activity against APP/PS1 dE9 double transgenic mouse model assessed as increase in platform crossings at 5 mg/kg, ip administered once daily for 30 consecutive days […] by morris water maze test. Format: functional, organism-based. The conditions noted are these: time 30.0 day. Put shortly:
as §1

Experiment [3] has as its system Mus musculus. Kind of experiment: Anti-alzheimer activity against APP/PS1 dE9 double transgenic mouse model assessed as increase in time spent in the target quadrant at 5 mg/kg, ip administered once daily for 30 consecutive days measured on day 5 by morris water maze test. Format: functional, organism-based. The note with it: time 30.0 day. In short, it runs like this:
as §1

Experiment [4] has as its system Mus musculus. Kind of experiment: Anti-alzheimer activity in hippocampus of APP/PS1 dE9 double transgenic mouse model assessed as reduction in glial cell aggregation at 5 mg/kg, ip administered once daily for 30 consecutive days by immunofluorescence staining. Format: functional, organism-based. The conditions noted are these: time 30.0 day. In short, it runs like this:
(§2)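 Brains from dosed female APP/PS1 mice (10 months) were fixed in 4% paraformaldehyde at 4 °C for 24–48 h, taken through a sucrose gradient and OCT, and cut into 15 μm sections. Sections were permeabilized with 0.3% Triton X-100, blocked in 10% BSA for 1 h, and incubated with primary antibody overnight at 4 °C (1:200). Secondary was 1:500 for 1 h at 25 °C, with DAPI counterstain and confocal imaging, in triplicate.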

The subject of experiment [5] is Mus musculus. Nature of the experiment: Anti-alzheimer activity in hippocampus of APP/PS1 dE9 double transgenic mouse model assessed as reduction in amyloid beta plaque deposition at 5 mg/kg, ip administered once daily for 30 consecutive days by immunofluorescence staining. Type of experiment: functional, organism-based. The conditions noted are these: time 30.0 day. Put shortly: as §2

In experiment [6] the test system is Mus musculus. Kind of experiment: Anti-alzheimer activity in hippocampus of APP/PS1 dE9 double transgenic mouse model assessed as increase in SOD content at 5 mg/kg, ip administered once daily for 30 consecutive days by immunofluorescence analysis. The conditions noted are these: time 30.0 day. Type of experiment: functional, organism-based.
For experiment [7], the system named is Mus musculus. Nature of the experiment: Anti-alzheimer activity in hippocampus of APP/PS1 dE9 double transgenic mouse model assessed as decrease in MDA level at 5 mg/kg, ip administered once daily for 30 consecutive days […]. Type of experiment: functional, organism-based. The conditions noted are these: time 30.0 day. In short, it runs like this:
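Hippocampal tissue from dosed APP/PS1 mice was lysed in RIPA. SOD activity was read by WST-8/xanthine oxidase formazan kit assay and MDA by lipid peroxidation kit, with absorbance on a microplate reader.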

Experiment [8] has as its system Mus musculus. Kind of experiment: Neuroprotective activity in APP/PS1 dE9 double transgenic mouse model assessed as improvement in spatial memory at 5 mg/kg, ip administered once daily for 30 consecutive days […] by morris water maze test. Type of experiment: functional, organism-based. The conditions noted are these: time 30.0 day. In short, it runs like this:
as §1

In experiment [9] the test system is PC-12. Kind of experiment: Neuroprotective activity against Abeta1-42 induced rat PC12 cells assessed as effect on Bcl2/Bax ratio level at 1.25 uM preincubated for 0.5 hrs followed by Abeta1-42 induction and measured after 24 hrs by Western blot analysis. Format: functional, cell-based. The conditions noted are these: time 24.5 hrs. Put shortly: (§3)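 Aβ1–42 challenge in PC12 cells was 10 μM for 24 h after 3 h pretreatment at 10 μM. SP600125 (1.25 μM) was added 0.5 h before pretreatment where used. Cells were lysed in RIPA and protein measured by BCA. Blotting used PVDF transfer, 5% BSA/TBST block for 2 h, primaries 1:1000 overnight at 4 °C, and HRP secondary for 2 h. Bcl-2/Bax ratio and band intensities were quantified.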
On the technique in general: Immunoblotting shows a protein as a band on a membrane.

The test system of experiment [10] is PC-12. Kind of experiment: Neuroprotective activity against Abeta1-42 induced rat PC12 cells assessed as effect on cleaved caspase-3 protein level at 1.25 uM preincubated for 0.5 hrs followed by Abeta1-42 induction and measured after 24 hrs by Western blot analysis. Type of experiment: functional, cell-based. The note with it: time 24.5 hrs. In short, it runs like this: as §3

The source made the active and inactive calls. The rule behind the calls is not given here.

In the case of `COc1cc2c(cc1OC)C(=O)C(CC1CCN(Cc3ccccc3)CC1)C2` (stereo not given), the outcome in [1], in experiment [2], in [3], in [4], in [5] and in experiment [6] was Active. Moreover, the outcome in [7] and in [8] was Active.
As to `O=C1c2ccccc2-c2n[nH]c3cccc1c23`, the outcome in experiment [9] and in [10] was inactive.
